Shown are actives, neighbours in structure and some others; about 2.3% of the full set was active somewhere.
TRPC4 agonist: activators of mouse TRPC4 channel; Q9QUQ5; HEK293 TRPC4beta/mu-opioid, Fluo4 calcium fluorescence; active compounds read high; B-score at 10 µM; 0.49% of 310,000 active; AID 2237;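 active = B-score above 5 SD of library B-scores, and initial fluorescence ratio not above library mean plus 5 SD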;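 note: positive B-score marks a calcium rise read as TRPC4 activation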
Target sequence (Q9QUQ5 whole entry, looked up): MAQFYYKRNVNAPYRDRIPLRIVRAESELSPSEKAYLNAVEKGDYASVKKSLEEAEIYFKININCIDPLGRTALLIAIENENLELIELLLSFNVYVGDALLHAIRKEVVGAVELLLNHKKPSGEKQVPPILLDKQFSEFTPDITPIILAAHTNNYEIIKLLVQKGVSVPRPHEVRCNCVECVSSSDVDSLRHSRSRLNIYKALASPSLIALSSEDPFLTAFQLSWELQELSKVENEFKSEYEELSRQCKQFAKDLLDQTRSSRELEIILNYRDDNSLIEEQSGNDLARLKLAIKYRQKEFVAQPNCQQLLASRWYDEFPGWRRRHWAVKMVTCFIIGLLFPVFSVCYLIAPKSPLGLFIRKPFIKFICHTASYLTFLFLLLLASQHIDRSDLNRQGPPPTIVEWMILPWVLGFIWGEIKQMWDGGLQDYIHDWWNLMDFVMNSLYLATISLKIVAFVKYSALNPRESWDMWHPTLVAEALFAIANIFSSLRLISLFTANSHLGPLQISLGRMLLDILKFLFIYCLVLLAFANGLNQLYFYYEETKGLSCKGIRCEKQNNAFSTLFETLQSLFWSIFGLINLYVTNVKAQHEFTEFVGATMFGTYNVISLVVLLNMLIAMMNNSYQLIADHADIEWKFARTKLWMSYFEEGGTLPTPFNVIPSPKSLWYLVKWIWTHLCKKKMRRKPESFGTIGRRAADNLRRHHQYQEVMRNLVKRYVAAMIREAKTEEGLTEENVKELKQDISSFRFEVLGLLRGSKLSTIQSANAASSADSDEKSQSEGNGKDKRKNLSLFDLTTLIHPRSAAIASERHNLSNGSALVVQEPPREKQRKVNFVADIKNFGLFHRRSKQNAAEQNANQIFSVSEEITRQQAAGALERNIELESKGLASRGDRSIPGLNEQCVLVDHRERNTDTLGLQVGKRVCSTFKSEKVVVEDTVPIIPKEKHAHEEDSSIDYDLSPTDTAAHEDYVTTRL
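Technique: kinetic Fluo4 calcium fluorescence; Test system: TRPC4beta and mu-opioid receptor HEK293 stable cells; Measure: B-scored integrated calcium fluorescence ratio; Benchmarks: low control buffer alone, high control maximal DAMGO; Schedule: 45 min room-temperature Fluo4 loading, 110 s read.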
TRPC4 PAM: allosterically enhances the mouse TRPC4 cation channel. Q9QUQ5. HEK293 TRPC4beta/mu-opioid, DAMGO EC20, Fluo-4 Ca2+ flux; active compounds read high. B-score at 10 µM. 0.42% of 310,000 active. AID 2227;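 active = B-score of calcium response area above 5 SD of library B-scores, with initial fluorescence ratio within 5 SD of library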
TRPC6 activator: activates the mouse TRPC6 cation channel | Q61143 | HEK293-TRPC6 membrane potential dye fluorescence; active compounds read high | B-score at 10 µM | 0.13% of 310,000 active;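 active = B-score of the integrated fluorescence ratio above library mean plus 3 SD, and starting fluorescence ratio within library mean plus 5 SD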;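 note: higher score means more depolarization so channel activation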
TRPC6 inh: blocks the mouse TRPC6 cation channel; B-score at 10 µM; 1.1% of 310,000 active; Q61143; AID 2553; HEK293-TRPC6, membrane potential dye, ACh-evoked depolarization; active compounds read low;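 active = B-score under library mean minus 3 SD, initial fluorescence not abnormally high, positive integrated signal ratio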;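 note: B-score derived from integrated fluorescence ratio over the kinetic read; more negative B-score means stronger inhibition of depolarization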
TRPC4 inh: inhibitors of mouse TRPC4 channel; Q9QUQ5; HEK293 TRPC4beta/mu-opioid, DAMGO-evoked Fluo4 calcium flux; active compounds read low; B-score at 10 µM; 0.39% of 300,000 active; AID 2247;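 active = B-score over 3 SD under the library average, no early fluorescence shift, positive overall ratio signal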
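Assay system: Stable TRPC4beta/mu-opioid receptor HEK293 cells | Reagent: DAMGO in two steps, submaximal then maximal | Compound dosing: Single concentration per test compound | Signal: Fluo4 Ca2+ flux fluorescence | Evaluation: Per-well B score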
CR mimetic SO: yeast age-related superoxide inhibition as caloric restriction mimetic | 0.18% of 330,000 active | superoxide response (% of plate mean), % at 10 µM | S. cerevisiae aged cells, superoxide DHE fluorescence; active compounds read low;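 active = superoxide response under a set limit, about three screen SD below normal, cut at about 65% in these data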;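 note: yeast aged for seven days with compound at 30 °C before DHE staining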
TRPC4 sel inh 2: second check of whether TRPC6 inhibitors also affect mouse TRPC4; shares compounds with TRPC6 inh; HEK293 TRPC4/MOR, membrane potential dye fluorescence; channel activated by saturating DAMGO dose; inhibition, % at 10 µM; 42% of 920 active; AID 2776;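 active = compounds whose fluorescence signal differed from control wells by over 3 SD, either direction, in both duplicate plates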
TRPC4 spec: tests whether TRPC6 inhibitors also affect mouse TRPC4. shares compounds with TRPC6 inh. HEK293 TRPC4/mu-opioid, membrane potential fluorescence. activity change, negative = inhibition, % at 10 µM. 61% of 920 active;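 active = rise or fall in signal beyond 3 SD of buffer-only wells in both replicate plates, either sign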;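 note: integrated kinetic ratio of fluorescence range over baseline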
HEK293 MPD ctr 2-1: second counter-screen for TRPC6 inhibitors: parental HEK293 cells. AID 2779. signal change vs control, % at 10 µM. shares compounds with TRPC6 inh. 31% of 920 active. parental HEK293 membrane potential dye fluorescence; maximal acetylcholine challenge after compound addition;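 active = membrane potential signal moving either way by over 3 SD of the maximum-effect control, in both duplicate plates, meaning non-specific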
HEK293 MPD ctr-1: parental HEK293 nonspecific activity of TRPC6 inhibitors; shares compounds with TRPC6 inh; parental HEK293 membrane potential dye fluorescence; membrane potential signal change, % at 10 µM; 60% of 920 active;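 active = membrane potential signal shifting up or down by more than 3 SD of buffer-only wells, on both duplicate plates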
HEK293 MPD ctr-2: parental HEK293 nonspecific activity of TRPC6 modulators; shares compounds with TRPC6 inh; membrane potential dye fluorescence; membrane potential signal change, % at 10 µM; 51% of 2,400 active; AID 488924;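 active = membrane potential signal moves up or down beyond 5 SD from buffer-only wells, on both duplicate plates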
HEK293 MPD ctr 2-2: second counter-screen for TRPC6 modulators: effect in parental HEK293 cells. shares compounds with TRPC6 inh. membrane potential dye fluorescence; after compound, maximal acetylcholine stimulation. inhibition, % at 10 µM. 14% of 2,400 active. AID 488926;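 active = membrane potential signal drops by more than 5 SD from the mean control signal, in both duplicate plates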
TRPC4/MOR mod: selectivity of TRPC6 modulators against mouse TRPC4; HEK293 TRPC4/mu-opioid, membrane potential fluorescence; percent change from control (negative = decrease, positive = increase), % at 10 µM; shares compounds with TRPC6 inh; AID 488927; 69% of 2,400 active;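 active = membrane potential signal moved up or down beyond 5 SD of buffer control wells, in both duplicate plates, actives on both sides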
TRPC4 ctr inh 2: mouse TRPC4 off-target activity of TRPC6 modulators, second screen; shares compounds with TRPC6 inh; HEK293 TRPC4/mu-opioid, membrane potential dye fluorescence; stimulated with maximal-effect DAMGO; inhibition, % at 10 µM; 55% of 2,400 active;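 active = drop in membrane potential signal beyond 5 SD of the control wells in both duplicate plates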;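 note: TRPC4 counter screen for TRPC6 hits run under conditions tuned for TRPC6 not TRPC4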
TRPC6 inh conf: mouse TRPC6 inhibitor confirmation | shares compounds with TRPC6 inh | 43% of 3,300 active | HEK293-TRPC6, membrane potential dye, ACh-evoked depolarization | inhibition, % at 10 µM;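 active = fluorescence ratio falls more than 5 SD below the full-stimulation control mean, in both duplicate runs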;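 note: integrated fluorescence ratio of peak minus minimum over baseline after agonist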
TRPC6 act confirm: confirmation of mouse TRPC6 activators. 11% of 2,800 active. shares compounds with TRPC6 inh. AID 488961. HEK293-TRPC6 membrane potential dye fluorescence, FDSS. activation, % at 10 µM;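 active = ratio signal rise beyond 5 SD above unstimulated control wells' mean, seen in both duplicate runs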
Numbers stand for hits; i = inactive; nt = not tested or not shown.

SMILES	TRPC4 agonist	TRPC4 PAM	TRPC6 activator	TRPC6 inh	TRPC4 inh	CR mimetic SO	HEK293 MPD ctr-2	HEK293 MPD ctr 2-2	TRPC4/MOR mod	TRPC4 ctr inh 2	TRPC6 inh conf	TRPC6 act confirm	others
CC[n+]1c(/C=C/Nc2ccccc2)sc2ccccc21	i	i	i	-8.5	i	i	nt	nt	nt	nt	i	i	TRPC4 sel inh 2=76%;TRPC4 spec=-20%;HEK293 MPD ctr 2-1=i;HEK293 MPD ctr-1=-361%
CC(C)(C)c1ccc(OCC(=O)N(Cc2cccs2)C2CCS(=O)(=O)C2)cc1 (stereo not given)	i	i	i	i	i	i	nt	nt	nt	nt	nt	nt
NC(=O)CCN1CCN(Cc2nc(C(c3ccccc3)c3ccccc3)no2)CC1	i	i	i	-7.9	i	i	nt	nt	nt	nt	i	i	TRPC4 sel inh 2=i;TRPC4 spec=i;HEK293 MPD ctr 2-1=i;HEK293 MPD ctr-1=i
COc1ccc(C2(CNC(=O)c3ccc(N)cc3)CCCC2)cc1	i	i	i	i	i	i	nt	nt	nt	nt	nt	nt
O=C(CN1CCCC1)Nc1c2c(nc3ccccc13)N(Cc1ccccc1)CC2	i	i	i	-6.1	i	i	-311.5%	i	-49.0%	62.5%	46.0%	i
NS(=O)(=O)c1ccc(N/N=C/c2ccc(C(=O)O)cc2)c([N+](=O)[O-])c1	i	i	i	i	i	i	nt	nt	nt	nt	nt	nt
CN(C)c1ccc(/C=N/NS(=O)(=O)c2ccc(Br)cc2)cc1	i	i	i	i	i	i	nt	nt	nt	nt	nt	nt
O=C(Nc1cccc(NC(=O)c2ccc(Br)o2)n1)c1ccc(Br)o1	i	i	i	-6.32	i	i	i	i	i	i	i	i
O=C(CC1CCCC1)Nc1ccc(Cl)c(S(=O)(=O)N2CCOCC2)c1	nt	nt	nt	nt	nt	i	nt	nt	nt	nt	nt	nt
CCn1ccnc1CN(C)C(=O)c1cc(COc2ccccc2SC)on1	i	i	i	-7.5	i	i	nt	nt	nt	nt	i	nt	TRPC4 sel inh 2=i;TRPC4 spec=4.0%;HEK293 MPD ctr 2-1=i;HEK293 MPD ctr-1=7.0%
Cc1cc(C(C)(C)C)oc1C(=O)OCC(=O)NC1CCCCC1	i	i	i	-5.3	i	i	i	i	26%	i	53%	nt
Cc1oc(-c2ccc(Cl)cc2)nc1CN1CCC(C(=O)NCc2cccnc2)CC1	i	i	i	i	i	i	nt	nt	nt	nt	nt	nt
CC1=CC(C)(C)N(C(=O)CNC2CCCC2)c2cc(C)ccc21	i	i	i	-6.4	i	i	125%	i	31%	45%	54%	nt
CCOc1cc(N2CCOCC2)c(OCC)cc1NC(=O)c1ccc2ccccc2n1	i	11	i	i	i	i	nt	nt	nt	nt	nt	nt
CN(C)Cc1c(O)ccc2cc(-c3nc4ccccc4n3C)c(=O)oc12	i	i	i	-5	i	i	444%	i	-24%	i	i	i
Cc1cccc(NC(=S)N(CCN(C)C)C(C)c2cccnc2)c1 (stereo not given)	i	i	i	i	i	i	nt	nt	nt	nt	nt	nt
O=C(Cn1nnc(-c2cccs2)n1)NCc1ccco1	i	i	i	i	i	i	nt	nt	nt	nt	nt	nt
Oc1ccc(/C=N/Nc2cc(N3CCOCC3)nc(N3CCOCC3)n2)cc1O	i	i	i	i	i	i	nt	nt	nt	nt	nt	nt
Cn1c(=O)n(C)c2cc([N+](=O)[O-])c(N3CCN(S(C)(=O)=O)CC3)cc21	i	i	i	i	i	i	nt	nt	nt	nt	nt	nt
O=C(CSc1nccn1Cc1ccccc1)Nc1nccs1	i	i	i	i	i	i	nt	nt	nt	nt	nt	nt
O=[N+]([O-])c1ccc(N2CCc3ccccc3C2)cc1	i	i	i	-5.26	i	i	i	i	i	i	i	i
Cc1cc(OC(C)C(=O)NCCCn2ccnc2)c2c(C)cc(=O)oc2c1 (stereo not given)	i	i	i	i	i	i	nt	nt	nt	nt	nt	nt
Cc1ccc(-c2cc(C(=O)NCCCN3CCOCC3)c3ccccc3n2)cc1C	i	i	i	i	i	i	nt	nt	nt	nt	nt	nt
Cc1ccc(C(=O)N2N=C(c3ccc(Br)cc3)CC2c2ccccc2O)cc1 (stereo not given)	i	i	i	i	i	i	nt	nt	nt	nt	nt	nt
Cc1cccc(CSC(Nc2ccc(F)cc2)=C(C#N)C#N)c1	i	i	i	-5.2	i	i	124%	i	20%	48%	56%	i
SMILES	TRPC4 agonist	TRPC4 PAM	TRPC6 activator	TRPC6 inh	TRPC4 inh	CR mimetic SO	HEK293 MPD ctr-2	HEK293 MPD ctr 2-2	TRPC4/MOR mod	TRPC4 ctr inh 2	TRPC6 inh conf	TRPC6 act confirm	others
CCCCn1c(CN2CCOCC2)nc2c1c(=O)n(C)c(=O)n2C	i	i	i	i	i	i	nt	nt	nt	nt	nt	nt
CN(Cc1ccccn1)C(=O)c1ccc2nc(Cc3cccc(Cl)c3)oc2c1	i	i	i	i	i	i	nt	nt	nt	nt	nt	nt
Cc1cc(=O)oc2cc(NC(=S)NCc3ccccn3)ccc12	i	i	i	i	-6	i	nt	nt	nt	nt	nt	nt
CC(C)CNCC(=O)N1c2ccccc2Sc2ccccc21	i	i	i	-5.69	i	i	124.0%	i	15.5%	56.5%	i	nt
CN(C)S(=O)(=O)c1cccc(COC(=O)c2ccc3c(c2)OCO3)c1	i	i	i	i	i	i	nt	nt	nt	nt	nt	nt
NCc1cc2c3c(c1)CCCN3CCC2	i	i	i	-5.7	i	i	i	i	i	i	i	i
CC(C)C[C@H](NC(=O)c1nc[nH]c1C(=O)N[C@@H](CC(C)C)C(=O)OC(C)(C)C)C(=O)OC(C)(C)C	i	i	i	i	i	i	nt	nt	nt	nt	nt	nt

Screens as filed in PubChem BioAssay.
